System: MS2 coat protein
Test: apparent Kd, MS2 coat protein; higher = weaker binding; RNA-MaP array; FMN 200 µM where present
How it was run: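 Designs on Illumina sequencing-chip clusters, transcribed by stalled E. coli RNA polymerase, were exposed to SNAP-549-labelled MS2 coat protein in doubling steps from 0.7 or 1.5 nM up to 3 µM, without and then with constant ligand. The buffer held 100 mM Tris-HCl pH 7.5, 80 mM KCl, 4 mM MgCl2, BSA, DTT, yeast tRNA and Tween-20. Apparent Kd values are medians of filtered per-cluster binding-curve fits to green signal normalised to red-channel RNA signal and control-cluster median Fmax.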

[1] = designed as: ON switch for flavin mononucleotide, no ligand
[2] = ligand present: flavin mononucleotide, designed as: ON switch for flavin mononucleotide
[3] = designed as: OFF switch for flavin mononucleotide, no ligand
[4] = ligand present: flavin mononucleotide, designed as: OFF switch for flavin mononucleotide

Sequence | apparent Kd [1] | apparent Kd [2] | apparent Kd [3] | apparent Kd [4]
GCGUAAUAGGUGUAGCUAGUCGUACAAGAAGGGUGGUGAACAUGAGGAUCACCCAUGUGGUCAAUACAGGAUAUUGUUAUACGC | 0.832 µM | 0.112 µM |  | 
GACAUGGUCCAGAAGGGCUAUUUAUUUAAGUAUUAUUUAGAACAGCAUAGCAGGAUAUGGCUAACAUGAGGAUCACCCAUGUUC | 0.0188 µM | 0.0116 µM |  | 
AGCUACGUUUCGUAGCAGUGUCAUCGAGAAGGCUCAUUAACAUGAGGAUCACCCAUGUAUUCAUGGGAGGAUAUCGAUGAUACA | 0.131 µM | 0.00922 µM |  | 
GACUGCGUUAUGAAGGAUAUCCGCGUCUGGACAUGAGGAUCACCCAUGUAUACUUGGAUCGUGCAGGAGAAGGUCAAGGGUGAUU | 0.09 µM | 0.265 µM |  | 
AGUGCUAUGUAGAAGGCAGAUCUGAUUCAGAUCUGAGGAUAUACAUGAGGAUCACCCAUGUUAUGCACCAGCACGAGAGUGCAC |  |  | 0.00791 µM | 0.0168 µM
GGAUGACAAAGUCAUCCAAUUCGAACAUGAGGAUCACCCAUGUAGGAUAUGCUACACAAAGUGUAGCAGAAGGACAUGUGCUUU |  |  | 0.0365 µM | 0.169 µM
CGUCCUUAGUGAGGAUAUCAGAAAAUACGGAAAUGAGAAGGCACAUGAGGAUCACCCAUGUAAAUAACGGCCGGCCUUGGCAGC |  |  | 0.00626 µM | 0.0134 µM
CAUGACGAAGGAUAUACAUGAGGAUCACCCAUGUGGUCAUGGAAGUACGUGUUCUCGCGUAGAAGGUUGUAAAA |  |  | 0.0129 µM | 0.0136 µM
UGGUUGUGAGGAUAUACGUUUUUUAACUCUUGUUUUAUACUGUAGAAGGCACAUGAGGAUCACCCAUGUUACGU |  |  | 0.0224 µM | 0.026 µM
AAAAGCAUCCAGUAUCAAAAUACAUGAGGAUCACCCAUGUAGCAGGAUAUCAACGUUCCCGACGGUGAGAAGGGCUAUAUGUUG |  |  | 0.00747 µM | 0.00926 µM
ACAUACAUUCGAGGAUAUCGGUGAUUAAUUUUACGAGAAGGCGAUAUAAGAUUUAAUAUUUUAGACAUGAGGAUCACCCAUGUA | 0.0276 µM | 0.0227 µM |  | 
UGUUGUAUUACAGGAUAUCUAGUAUUUUUAUAUAGAGAAGGGUAUUCACAUGAGGAUCACCCAUGUAUAUACGAGGAAGUUGUG | 0.0303 µM | 0.0322 µM |  | 
AGUAACAGAGGAUAUACUGUUUUAUGUAUUUAUUAUUUUAAACAUGAGGAUCACCCAUGUAGAAGGCUGAAUAA |  |  | 0.0206 µM | 0.0203 µM
GGUGGACAUGAGGAUCACCCAUGUGAGGAUAUCGGCUGGUGCGUGGUGGCUGGCAUCUCGAGAAGGCACAUAGU |  |  | 0.0944 µM | 0.171 µM
CAGUACUGAGGAUAUACAUGAGGAUCACCCAUGUGAAAAAGCUACGAAAGUAGCAAAUGUAGAAGGCAGUACUG |  |  | 0.0343 µM | 0.254 µM
GGACCGAGUGUGAGGAUAUGCUGGUCCUUGGAUCAGCAGAAGGCACAUGAGGAUCACCCAUGUGGUGUCGGUCC |  |  | 0.573 µM | 0.203 µM
GUAGCAUUGACAGGAUAUCCAUAUCCGAAAGGGACAUGAGGAUCACCCAUGUCGCGAAAGCGGUGGGAGAAGGGUCUAUGCUAC | 0.00503 µM | 0.00438 µM |  | 
CGUCGGUGGCAGAAGGGACAGAGAUCCUCGCUGCCGGAUCGUCUUGCACAUGAGGAUCACCCAUGUCAGGAUAUGCCCAAGCGG |  |  | 0.00535 µM | 0.00515 µM
GAUAGGACAGAGAAGGACAUAGCUAGAGAUACUAGCAUAAGAACCUUCACAUGAGGAUCACCCAUGUAGGAUAUCUGUCCUAUC |  |  | 0.00374 µM | 0.00485 µM
AUUAUGACCGAGUUAAGCUUCAAAACAUGAGGAUCACCCAUGUAGGAUAUCAGCACGAUAAGUGCUGAGAAGGACAUCUCGGUC |  |  | 0.0135 µM | 0.0155 µM
AAAAAACAUGAGGAUCACCCAUGUCCUCGGACGUGAGGAUAUGUACAGACUUCGGUCUGUACAGAAGGCACGUCAA | 0.512 µM | 0.446 µM |  | 
UACCUGAGGCAAAGCUUUAGGUAUACAUGAGGAUCACCCAUGUAGGAUAUGGUAGGCCUUGCUUACCAGAAGGACAUGUUAAUU |  |  | 0.0235 µM | 0.0761 µM
UAAUUUUGUCAAGGAUAUGUAAUAUAGAUUUGUAAACAUGAGGAUCACCCAUGUAUAUGGUGGGAACAGAAGGUGAAUGGAGAA |  |  | 0.196 µM | 0.171 µM
GUUGGUGUAGAAGGAUAUUGGUGAGGCGUCUUGUACAUGAGGAUCACCCAUGUCAUUCUGCACGCCGAGAAGGUCUGCAAUUGG | 0.0679 µM | 0.057 µM |  | 
